pEC50: −log10 of the molar value. In brackets after ≈: the same amount, converted by molar mass.
What was measured:
[1] = Protein binding in CD-1 mouse plasma incubated for 4 hrs by equilibrium dialysis based LC-MS/MS analysis; format: ADME, cell-free; settings: CD-1, mouse, read-out: PPB (converted)
[2] = Stability in CD-1 mouse plasma assessed as half-life measured upto 120 mins by LC-MS analysis; format: ADME, cell-free; settings: 2 h
Naegleria fowleri [3] = assay: Anti-ameobic activity against Naegleria fowleri TY (ATCC 30107) trophozoites assessed as inhibition of amoeba growth incubated for 48 hrs by CellTiter-Glo assay; format: functional, organism-based
Outline: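 TY strain (ATCC 30107) trophozoites, seeded at 1 × 10^4 cells/mL, were exposed 48 h (37 °C, 5% CO2) to vehicle or compound, with concentrations initially 20 to 0.375 μM. CellTiter-Glo luminescence gave % growth inhibition versus controls. EC50 was fit from triplicate runs (n = 3, ± SEM).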

[4] = Metabolic stability in human liver microsomes assessed as half-life; format: ADME, Microsome
[5] = Kinetic solubility of compound at pH 7.4 incubated for 24 hrs by HPLC analysis; format: physicochemical; settings: buffer; for solubility kinetic at 24 h: pH 7.4, read-out: Kinetic_solubility; for Kinetic_solubility: pH 7.4, 24 h
[6] = Selectivity index, ratio of CC50 for cytotoxicity against human SH-SY5Y cells to EC50 for anti-amoebic activity against Naegleria fowleri Nf69 (ATCC 30215) assessed as inhibition of amoeba growth; format: toxicity, cell-based; settings: for selectivity ratio: SH-SY5Y cells, read-out: Ratio CC50/EC50
[7] = Metabolic stability in CD-1 mouse liver microsomes assessed as half-life incubated for 60 mins by LC-MS/MS analysis; format: ADME, Microsome; settings: 1 h
Outline: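 Half-life measured in CD-1 mouse liver microsomes with NADPH over a 60 min exposure.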

SH-SY5Y = assay: (§1) Cytotoxicity against human SH-SY5Y cells assessed as reduction in cell viability incubated for 72 hrs by CellTiter-Glo assay; format: toxicity, cell-based; settings: sh-sy5y, 72 h
Outline: (§2)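 SH-SY5Y cells at 2000 per well attached overnight at 37 °C. Compound from 20 mM DMSO stocks was added in triplicate as a dose series starting at 20 μM, with doxorubicin as positive control.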

[8] = Protein binding in CD-1 mouse plasma assessed as free fraction incubated for 4 hrs by equilibrium dialysis based LC-MS/MS analysis; format: ADME, cell-free
Naegleria fowleri [9] = assay: Anti-ameobic activity against Naegleria fowleri Nf69 (ATCC 30215) trophozoites assessed as inhibition of amoeba growth incubated for 48 hrs by CellTiter-Glo assay; format: functional, organism-based
Outline: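 Axenic Nf69 trophozoites were seeded at 1 × 10^4 cells/mL in Nelson's complete medium with 10% heat-inactivated FBS. Compound was added at 20 to 0.375 μM (lower ranges for very potent compounds), with vehicle controls, for 48 h at 37 °C and 5% CO2. CellTiter-Glo luminescence gave % growth inhibition versus controls, and triplicate means were fitted to dose–response curves for EC50.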

[10] = as §1; format: toxicity, cell-based; settings: SH-SY5Y cells; outline: as §2
Naegleria fowleri [11] = assay: Anti-ameobic activity against Naegleria fowleri Nf69 (ATCC 30215) trophozoites infected in female CD-1 mouse model assessed as survival rate at 5 mg/kg, ip pre-infected for 48 hrs from day 0 followed by once daily compound administration from day 2 to day 6 and measured on day 14 post-infection relative to control; format: functional; settings: 312 h, time 13 day
Outline: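 Female CD-1 mice (n = 6/group) were infected intranasally with Nf69 trophozoites on day 0. After a 48 h establishment period, they received IP dosing at 5 mg/kg once daily for 5 days, alongside a vehicle-only infected control group. Survival was followed for 14 days with Kaplan–Meier analysis. Survivor brain tissue was cultured for amoeba, and survival counted only mice whose brains were free of amoeba.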

[12] = Naegleria fowleri, Nf69 (ATCC 30215), 48 h

solubility kinetic at 24 h [5] [µM]	t1/2 [7] [min]	Structure (SMILES)	Ratio CC50/EC50 [6]	CC50 (SH-SY5Y) [nM]	pEC50 (Naegleria fowleri [9])	selectivity ratio [6]	pEC50 (Naegleria fowleri [9]; [12])	further results
29.1 (≈ 11.3 µg/mL)	75.6	COc1cc2nc3n(c(=O)c2cc1Cl)CC[C@@H]1[C@@H]3CCCN1CC1COC1	> 40.8	> 20000	6.31			fraction unbound at 4 h [1]: 0.26; t1/2 [2]: > 289 min; pEC50 (Naegleria fowleri [3]): 6.33; t1/2 [4]: 80.3 min; fraction unbound at 4 h [8]: 0.26
	109	O=c1c2cc(Cl)c(Cl)cc2nc2n1CC[C@@H]1[C@@H]2CCCN1CC1COC1 (racemic)		> 20000		> 33000	8.22	Kinetic_solubility [5]: 40 µM
	> 145	COc1cc2nc3n(c(=O)c2cc1Cl)CC[C@@H]1[C@@H]3CCCN1CC1COC1 (racemic)	172	5000	7.54			Kinetic_solubility ([5]; 24 h): 198 µM
65.7 (≈ 26.7 µg/mL)	3.1	COc1cc2nc3n(c(=O)c2cc1Cl)CC[C@@H]1[C@@H]3CCCN1CCOC(C)C (racemic)		2500		22.7	6.96	
136 (≈ 51.7 µg/mL)	104.6	COc1cc2nc3n(c(=O)c2cc1C#N)CC[C@@H]1[C@@H]3CCCN1CC1COC1 (racemic)		> 20000		> 167	6.92	
172 (≈ 71.7 µg/mL)	> 145	COc1cc2nc3n(c(=O)c2cc1Cl)CC[C@@H]1[C@@H]3CCCN1CCN1CCCC1 (racemic)		> 20000		> 27	6.13	
4.6 (≈ 1.78 µg/mL)	3.8	COc1cc2nc3n(c(=O)c2cc1Cl)CC[C@@H]1[C@@H]3CCCN1CC1CCC1 (racemic)		640		42.7	7.82	
43.1 (≈ 18.7 µg/mL)	29.8	COc1cc2nc3n(c(=O)c2cc1Cl)CC[C@@H]1[C@@H]3CCCN1CCN1CCOCC1 (racemic)		> 20000		> 38.5	6.28	
76.1 (≈ 28.5 µg/mL)	12.6	COc1cc2nc3n(c(=O)c2cc1Cl)CC[C@@H]1[C@@H]3CCCN1CC1CC1 (racemic)		1000		43.5	7.64	
3.8 (≈ 1.56 µg/mL)		COc1cc2nc3n(c(=O)c2cc1Cl)CC[C@@H]1[C@@H]3CCCN1Cc1cccnc1 (racemic)		> 20000		> 167	6.92	
	75.2	O=c1c2cc(Cl)c(Cl)cc2nc2n1CC[C@@H]1[C@@H]2CCCN1CCN1CCOCC1 (racemic)		> 20000			7.96	Kinetic_solubility [5]: 206 µM
		C[C@@H]1[C@H](O)[C@@H](C)/C=C/C=C/C=C/C=C/C=C/C=C/C=C/[C@H](O[C@@H]2O[C@H](C)[C@@H](O)[C@H](N)[C@@H]2O)C[C@@H]2O[C@](O)(C[C@@H](O)C[C@@H](O)[C@H](O)CC[C@@H](O)C[C@@H](O)CC(=O)O[C@H]1C)C[C@H](O)[C@H]2C(=O)O [AMPHOTERICIN B]						survival at 5 mg/kg (Naegleria fowleri [11]): 17%

Structure (SMILES)	solubility kinetic at 24 h [5] [µM]	t1/2 [7] [min]	Ratio CC50/EC50 [6]	CC50 (SH-SY5Y) [nM]	pEC50 (Naegleria fowleri [9])	selectivity ratio [6]	pEC50 (Naegleria fowleri [9]; [12])	further results
CN1CCC[C@@H]2c3nc4cc(Cl)c(Cl)cc4c(=O)n3CC[C@H]21		6.1	90.7	7800	7.07			Kinetic_solubility ([5]; 24 h): 98.2 µM
CN1CCC[C@@H]2c3nc4ccc(Cl)cc4c(=O)n3CC[C@H]21		11.5	> 71.4	> 20000	6.55			Kinetic_solubility ([5]; 24 h): 129 µM
CN1CCC[C@@H]2c3nc4ccc(C(F)(F)F)cc4c(=O)n3CC[C@H]21		10.9	> 80		6.60			Kinetic_solubility ([5]; 24 h): 109 µM
CN1CCC[C@@H]2c3nc4cc(Cl)c(Cl)cc4c(=O)n3CC[C@H]21 (racemic)	138 (≈ 46.7 µg/mL)				6.70	> 100		CC50 at 72 h [10]: > 20000 nM
CN1CCC[C@@H]2c3nc4ccc(Cl)cc4c(=O)n3CC[C@H]21 (racemic)	187 (≈ 56.8 µg/mL)	18.5	> 20		6.00			CC50 at 72 h [10]: > 20000 nM
CN1CCC[C@@H]2c3nc4ccc(C(F)(F)F)cc4c(=O)n3CC[C@H]21 (racemic)	159 (≈ 53.6 µg/mL)	21.2	> 18.2		5.96			CC50 at 72 h [10]: > 20000 nM
O=c1c2cc(Cl)c(Cl)cc2nc2n1CC[C@@H]1[C@@H]2CCCN1CCO (racemic)		83.1		> 20000			7.70	Kinetic_solubility [5]: < 10 µM

— ChEMBL document CHEMBL5608261, “Pharmacophore Establishment and Optimization of Saturated 1,6-Naphthyridine-Fused Quinazolinones that Inhibit Meningoencephalitis-Causing Naegleria fowleri” (J Med Chem, 2024)
